Compound in the data set: N[C@@H](Cc1c[nH]c2ccccc12)C(=O)O
The data set is described as follows: Activation of Trypanosoma cruzi CA assessed as Kcat at 10 uM preincubated for 15 mins followed by CO2 addition by stopped-flow assay (reference value: 1.2 10^6/s). The method, boiled down: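 kcat of recombinant TcCA measured with 10 µM activator after 15 min pre-incubation at room temperature. Stopped-flow CO2 hydration in 10 mM Hepes pH 7.5 with 0.1 M Na2SO4 and 0.2 mM phenol red (557 nm), 25 °C. Initial velocities from the first 5–10% of the reaction, uncatalyzed rate subtracted. Mean of at least three determinations.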

Drawing on ChEMBL document CHEMBL4229443, “Activation studies with amines and amino acids of the α-carbonic anhydrase from the pathogenic protozoan Trypanosoma cruzi” (Bioorg Med Chem, 2018), this text covers kcat for 1 protein.

B1: Carbonic anhydrase-like protein, putative (Trypanosoma cruzi (strain CL Brener)), Q4CVY4 (protein)
chain: MTCGIRRGEGREGSKMVKAVIFSLLCLHVHALMSPVSAENGYTTAGLPREKPQGPQWGYTNLTAWPKLCQTGKQQSPVSFSELQPNEVVHRKDMGPLVFSRDCKFAAEKTSLKIENEVNTISVRFIPLDDPTNKFPSLCTVRDPTDPDSPEYHLVSMHFHSPAEHVLPCANPDAELHLVFAHTQQSRQPHLMVVVVQLVASDKINSTSVAALKHILLDGSLPPKRAVTTCTLTENMTIAGFLPQSGSYFAYNGSLTTPPCTEGVLFVVLTSPQIISKTALERLVEAFQRARPGNHNGNHRPTQPLNGRVVYHFVDMHHMNYSMCMRDMENHHTNSSQMAGMSGAMQHMNCSMCMRNMENHHKNSSQMEGMSGAMQHMNCSMCMRNMENHHKNSSQMAGMSGAMQHMNCSMCMRNMENHHTNSSQMAGMSGAMQHMNCSMCMRNMENHHKNSSQMAGMSGAMQHMNCSMCMRNMENHHTNSSQMAGMSGAMQHMNCSMCMRNMENHHTNSSQMAGMSGAMQHMNCSMCMRNMENHHKNSSQMEGMSSEEMSMMERSANESSGAQLAGLASEENATNTSSAPANKWPHQFNSRERLFLIAAALVLLLVTFILYRWRNSSARETETESLFRSHEGYGTTNP
On to B1, for which the kcat amounted to 7.8 ×10⁶ /s.
